Values after ≈ are worked out from the molar mass of the structure shown.
Key:
[1] = Antitubercular activity against Mycobacterium tuberculosis H37Ra ATCC 25177 dormant stage infected in human THP1 cells measured on day 12 by nitrate reductase assay; type: functional, THP-1; settings: ATCC 25177, 288 h
[2] = Antitubercular activity against Mycobacterium tuberculosis H37Ra ATCC 25177 active stage infected in human THP1 cells measured on day 8 by nitrate reductase assay; type: functional, THP-1; settings: ATCC 25177, 192 h
[3] = Antitubercular activity against Mycobacterium tuberculosis H37Ra ATCC 25177 active stage measured on day 8 by XTT reduction menadione based two-fold dilution assay; type: functional; settings: ATCC 25177, 192 h
How it was run: (§1)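 M. tuberculosis H37Ra ATCC 25177 was exposed to 0.7–100 μg/mL in two-fold steps (0.7, 1.5, 3.1 … 100). Active stage was read after 8 days and dormant stage after 12 days of incubation. Inhibition was read by XTT reduction menadione assay (XRMA), absorbance 470 nm. MIC90 is the concentration giving ≥90% inhibition (µg/mL).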

[4] = Antitubercular activity against Mycobacterium tuberculosis H37Ra ATCC 25177 dormant stage measured on day 12 by XTT reduction menadione based two-fold dilution assay; type: functional; settings: ATCC 25177, 288 h; how it was run: as §1
[5] = Antitubercular activity against Mycobacterium bovis BCG ATCC 35743 active stage measured on day 8 by nitrate reductase based two-fold dilution assay; type: functional, Mycobacterium bovis BCG str. ATCC 35743; settings: Mycobacterium tuberculosis variant bovis BCG, ATCC 35743, 192 h
[6] = Antitubercular activity against Mycobacterium bovis BCG ATCC 35743 dormant stage measured on day 12 by nitrate reductase based two-fold dilution assay; type: functional, Mycobacterium bovis BCG str. ATCC 35743; settings: Mycobacterium tuberculosis variant bovis BCG, ATCC 35743, 288 h
[7] = Cytotoxicity against human THP1 cells by MTT assay; type: toxicity, cell-based, THP-1
[8] = Cytotoxicity against human MCF7 cells by MTT assay; type: toxicity, cell-based
[9] = Cytotoxicity against human HCT116 cells by MTT assay; type: toxicity, cell-based, HCT-116
[10] = Selectivity index, ratio of GI50 for human MCF7 cells to MIC90 for Mycobacterium tuberculosis H37Ra ATCC 25177 active stage; type: toxicity, cell-based; settings: read-out: Selectivity Index
How it was run: (§2)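 Cytotoxicity was measured on human MCF-7, HCT116 and THP-1 cells by MTT assay, with paclitaxel as reference. GI50 is the concentration inhibiting 50% of cell growth. The selectivity index is GI50 for the given cell line divided by MIC90 for the given mycobacterial strain and stage.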

[11] = Selectivity index, ratio of GI50 for human MCF7 cells to MIC90 for Mycobacterium tuberculosis H37Ra ATCC 25177 dormant stage; type: toxicity, cell-based; settings: read-out: Selectivity Index
How it was run: (§3)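 Cytotoxicity was measured on human MCF-7, HCT116 and THP-1 cells by MTT assay, with paclitaxel as reference. The selectivity index is GI50 for the given cell line divided by MIC90 for the given mycobacterial strain and stage.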

[12] = Selectivity index, ratio of GI50 for human MCF7 cells to MIC90 for Mycobacterium bovis BCG ATCC 35743 active stage; type: toxicity, cell-based; settings: read-out: Selectivity Index; how it was run: as §2
[13] = Selectivity index, ratio of GI50 for human MCF7 cells to MIC90 for Mycobacterium bovis BCG ATCC 35743 dormant stage; type: toxicity, cell-based; settings: read-out: Selectivity Index; how it was run: as §3
[14] = Selectivity index, ratio of GI50 for human HCT116 cells to MIC90 for Mycobacterium tuberculosis H37Ra ATCC 25177 active stage; type: toxicity, cell-based, HCT-116; settings: read-out: Selectivity Index; how it was run: as §2
[15] = Selectivity index, ratio of GI50 for human HCT116 cells to MIC90 for Mycobacterium tuberculosis H37Ra ATCC 25177 dormant stage; type: toxicity, cell-based, HCT-116; settings: read-out: Selectivity Index; how it was run: as §3
[16] = Selectivity index, ratio of GI50 for human HCT116 cells to MIC90 for Mycobacterium bovis BCG ATCC 35743 active stage; type: toxicity, cell-based, HCT-116; settings: read-out: Selectivity Index; how it was run: as §2
[17] = Selectivity index, ratio of GI50 for human HCT116 cells to MIC90 for Mycobacterium bovis BCG ATCC 35743 dormant stage; type: toxicity, cell-based, HCT-116; settings: read-out: Selectivity Index; how it was run: as §3
[18] = Selectivity index, ratio of GI50 for human THP1 cells to MIC90 for Mycobacterium tuberculosis H37Ra ATCC 25177 active stage; type: toxicity, cell-based, THP-1; settings: read-out: Selectivity Index; how it was run: as §2
[19] = Selectivity index, ratio of GI50 for human THP1 cells to MIC90 for Mycobacterium tuberculosis H37Ra ATCC 25177 dormant stage; type: toxicity, cell-based, THP-1; settings: read-out: Selectivity Index; how it was run: as §3
[20] = Selectivity index, ratio of GI50 for human THP1 cells to MIC90 for Mycobacterium bovis BCG ATCC 35743 active stage; type: toxicity, cell-based, THP-1; settings: read-out: Selectivity Index; how it was run: as §2
[21] = Selectivity index, ratio of GI50 for human THP1 cells to MIC90 for Mycobacterium bovis BCG ATCC 35743 dormant stage; type: toxicity, cell-based, THP-1; settings: read-out: Selectivity Index; how it was run: as §3
Escherichia coli [22] = test: Antibacterial activity against Escherichia coli; type: functional
Pseudomonas aeruginosa [23] = test: Antibacterial activity against Pseudomonas aeruginosa; type: functional
Staphylococcus aureus [24] = test: Antibacterial activity against Staphylococcus aureus; type: functional
Bacillus subtilis [25] = test: Antibacterial activity against Bacillus subtilis; type: functional
Escherichia coli [26] = test: Growth inhibition of Escherichia coli at 30 ug/ml; type: functional; settings: read-out: GI
Escherichia coli [27] = test: Growth inhibition of Escherichia coli at 10 ug/ml; type: functional; settings: read-out: GI
Escherichia coli [28] = test: Growth inhibition of Escherichia coli at 3 ug/ml; type: functional; settings: read-out: GI
How it was run: (§4)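 Screened against Gram-negative E. coli and P. aeruginosa and Gram-positive S. aureus and B. subtilis. Compound was tested at 3 µg/ml, and the read-out is percent growth inhibition.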

Pseudomonas aeruginosa [29] = test: Growth inhibition of Pseudomonas aeruginosa at 30 ug/ml; type: functional; settings: read-out: GI
Pseudomonas aeruginosa [30] = test: Growth inhibition of Pseudomonas aeruginosa at 10 ug/ml; type: functional; settings: read-out: GI
Pseudomonas aeruginosa [31] = test: Growth inhibition of Pseudomonas aeruginosa at 3 ug/ml; type: functional; settings: read-out: GI; how it was run: as §4
Staphylococcus aureus [32] = test: Growth inhibition of Staphylococcus aureus at 30 ug/ml; type: functional; settings: read-out: GI
Staphylococcus aureus [33] = test: Growth inhibition of Staphylococcus aureus at 10 ug/ml; type: functional; settings: read-out: GI
Staphylococcus aureus [34] = test: Growth inhibition of Staphylococcus aureus at 3 ug/ml; type: functional; settings: read-out: GI; how it was run: as §4
Bacillus subtilis [35] = test: Growth inhibition of Bacillus subtilis at 30 ug/ml; type: functional; settings: read-out: GI
Bacillus subtilis [36] = test: Growth inhibition of Bacillus subtilis at 10 ug/ml; type: functional; settings: read-out: GI
Bacillus subtilis [37] = test: Growth inhibition of Bacillus subtilis at 3 ug/ml; type: functional; settings: read-out: GI; how it was run: as §4

`C/C(=N\Nc1nc(-c2ccc(C)cc2)cs1)c1sc(-c2ccccc2)nc1C` showed an MIC90 [1] greater than 100 µg/mL, an MIC90 [2] greater than 100 µg/mL and an IC50 [3] of 0.16 µg/mL (≈ 0.395 µM). It also gave an MIC90 [3] greater than 100 µg/mL, an IC50 [4] of 0.075 µg/mL (≈ 0.185 µM) and an MIC90 [4] greater than 100 µg/mL. It also gave an IC50 [5] of 5.21 µg/mL (≈ 12.9 µM), an MIC90 [5] of 19.7 µg/mL (≈ 48.6 µM) and an IC50 [6] of 5.29 µg/mL (≈ 13.1 µM). It also gave an MIC90 [6] of 57.5 µg/mL (≈ 142 µM), a GI50 ([7]; THP1 cells) greater than 100 µg/mL and a GI90 ([7]; thp-1) greater than 100 µg/mL. For the same compound, the GI50 ([8]; MCF7 cells) was greater than 100 µg/mL, the GI90 ([8]; mcf7) was greater than 100 µg/mL and the GI50 ([9]; HCT116 cells) was greater than 100 µg/mL. The GI90 ([9]; hct-116) was greater than 100 µg/mL, the selectivity ratio [10] was 1 and the selectivity ratio [11] was 1. The selectivity ratio [12] was 5, the selectivity ratio [13] was 2 and the selectivity ratio [14] was 1. It also gave a selectivity ratio [15] of 1, a selectivity ratio [16] of 5 and a selectivity ratio [17] of 2. For the same compound, the selectivity ratio [18] was 1, the selectivity ratio [19] was 1 and the selectivity ratio [20] was 5. For the same compound, the selectivity ratio [21] was 2, the IC50 (Escherichia coli [22]) was 0.454 µg/mL (≈ 1.12 µM) and the MIC (Escherichia coli [22]) was 1.43 µg/mL (≈ 3.53 µM). The IC50 (Pseudomonas aeruginosa [23]) was 0.587 µg/mL (≈ 1.45 µM), the MIC (Pseudomonas aeruginosa [23]) was 1.53 µg/mL (≈ 3.78 µM) and the IC50 (Staphylococcus aureus [24]) was 0.624 µg/mL (≈ 1.54 µM). The MIC (Staphylococcus aureus [24]) was 2.46 µg/mL (≈ 6.08 µM), the IC50 (Bacillus subtilis [25]) was 0.742 µg/mL (≈ 1.83 µM) and the MIC (Bacillus subtilis [25]) was 2.95 µg/mL (≈ 7.29 µM). The inhibition of growth at 30 µg/mL (Escherichia coli [26]) was 97%, the inhibition of growth at 10 µg/mL (Escherichia coli [27]) was 94.1% and the inhibition of growth at 3 µg/mL (Escherichia coli [28]) was 92.2%. It also gave an inhibition of growth at 30 µg/mL (Pseudomonas aeruginosa [29]) of 98.8%, an inhibition of growth at 10 µg/mL (Pseudomonas aeruginosa [30]) of 95.6% and an inhibition of growth at 3 µg/mL (Pseudomonas aeruginosa [31]) of 93.4%. It also gave an inhibition of growth at 30 µg/mL (Staphylococcus aureus [32]) of 97.1%, an inhibition of growth at 10 µg/mL (Staphylococcus aureus [33]) of 94% and an inhibition of growth at 3 µg/mL (Staphylococcus aureus [34]) of 91.9%. For the same compound, the inhibition of growth at 30 µg/mL (Bacillus subtilis [35]) was 96.9%, the inhibition of growth at 10 µg/mL (Bacillus subtilis [36]) was 93.5% and the inhibition of growth at 3 µg/mL (Bacillus subtilis [37]) was 91.3%.

Source: ChEMBL document CHEMBL3872252, “New bithiazolyl hydrazones: Novel synthesis, characterization and antitubercular evaluation” (Bioorg Med Chem Lett, 2017)
